These results are taken from ChEMBL document CHEMBL3992521, “Pyrimidinyl Biphenylureas: Identification of New Lead Compounds as Allosteric Modulators of the Cannabinoid Receptor CB1” (J Med Chem, 2017).

Calls of active or inactive are those of the source. No cut-off for these calls is given here.

For test [1], the target named is Cannabinoid receptor 1 (Homo sapiens) (UniProt P21554). Put plainly: Allosteric modulation at CB1 receptor (unknown origin) expressed in HEK293T cell membranes assessed as inhibition of CP55,940 induced [35S]GTPgammaS binding after 1 hr by liquid scintillation counting method. In kind it is functional. The method, boiled down:
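HEK293T cells transiently transfected with CB1 (calcium phosphate), membranes harvested 24 h later; 7.5 µg membrane incubated 1 h at 30 °C with CP55,940 1 µM, 0.1 nM [35S]GTPγS, 5 µM GDP, 0.1% BSA in Tris-HCl pH 7.4/MgCl2/EGTA/NaCl buffer, varying modulator concentrations. Nonspecific binding with 10 µM unlabeled GTPγS; filtration. Expressed as % of CP55,940 signal; duplicate, ≥3 independent experiments.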
(In general: GTPγS resists hydrolysis and so accumulates on activated G proteins.)

Test [2] has the same target. Nature of the test: Positive allosteric modulation of CB1 receptor (unknown origin) expressed in HEK293T cell membrane assessed as ERK1/2 phosphorylation in presence of beta-arrestin1 siRNA at 10 uM incubated for 5 mins by Western blot method. In kind it is cell-based. The method, boiled down: (§1)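 CB1-transfected HEK293T cells carried control, β-arrestin 1 or β-arrestin 2 siRNA, or were pretreated 12 h at 37 °C with PTX 5 ng/mL. They were then washed and given allosteric modulator 10 μM alone for 5 min, with DMSO vehicle as control. ERK1/2 phosphorylation was read by Western blot of 13 µg lysate protein using phospho- and total p44/42 antibodies.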
(Immunoblotting shows a protein as a band on a membrane.)

Test [3] has the same target. Put plainly: Positive allosteric modulation of CB1 receptor (unknown origin) expressed in HEK293T cell membranes assessed as increase in [3H]CP55,940 binding by liquid scintillation counting method. Put shortly:
(§2)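 Membranes from HEK293T cells transiently expressing CB1 (harvested 24 h post-transfection) incubated with 0.5 nM [3H]CP55,940 and at least nine modulator concentrations (100 pM–100 µM) in TME buffer pH 7.4 with 0.2% fatty acid-free BSA; nonspecific binding with 1 µM unlabeled CP55,940; filtration. KB and cooperativity α from nonlinear regression; duplicate, ≥3 experiments, 95% confidence limits.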

Test [4] has the same target. Nature of the test: Positive allosteric modulation of CB1 receptor (unknown origin) expressed in HEK293T cell membrane assessed as increase in beta-arrestin mediated ERK1/2 phosphorylation at 10 uM in presence of G-protein sensitive pertussis toxin incubated for 5 mins by Western blot method. In kind it is cell-based. Put shortly:
as §1

Test [5] has the same target. Nature of the test: Positive allosteric modulation of CB1 receptor (unknown origin) expressed in HEK293T cell membranes assessed as increase in [3H]CP55,940 binding up to 32 uM by liquid scintillation counting method. The method, boiled down:
as §2

Sequence of Cannabinoid receptor 1 (Homo sapiens) (P21554 whole entry): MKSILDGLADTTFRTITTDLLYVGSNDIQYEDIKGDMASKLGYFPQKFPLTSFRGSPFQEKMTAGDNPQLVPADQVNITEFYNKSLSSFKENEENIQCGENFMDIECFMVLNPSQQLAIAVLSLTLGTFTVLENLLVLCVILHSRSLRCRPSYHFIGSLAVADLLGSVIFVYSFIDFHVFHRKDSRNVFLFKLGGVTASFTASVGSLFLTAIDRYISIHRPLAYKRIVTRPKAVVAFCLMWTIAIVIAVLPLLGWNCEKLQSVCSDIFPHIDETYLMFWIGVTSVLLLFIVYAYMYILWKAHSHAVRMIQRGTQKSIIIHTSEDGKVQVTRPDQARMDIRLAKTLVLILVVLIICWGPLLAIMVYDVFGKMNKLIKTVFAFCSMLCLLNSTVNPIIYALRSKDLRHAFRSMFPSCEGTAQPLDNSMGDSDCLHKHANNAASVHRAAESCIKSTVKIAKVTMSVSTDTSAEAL

`O=C(Nc1ccc(Cl)cc1)Nc1cccc(-c2cccc(N3CCCC3)n2)c1`: in test [1], the inhibition entry is “Dose-dependent effect”. Moreover, the result in test [2] was Active.

With `CN(C)c1nccc(-c2cccc(NC(=O)Nc3ccc(C#N)cc3)c2)n1`, the Kb in test [3] came to 417 nM.

Turning to `N#Cc1ccc(NC(=O)Nc2cccc(-c3nccc(N4CCCCC4)n3)c2)cc1`, the Kb in test [3] worked out at 66.4 nM.

As to `O=C(Nc1ccc(F)cc1)Nc1cccc(-c2ccnc(N3CCCC3)n2)c1`, the Kb in test [3] was determined as 196 nM.

As for `CN(C)c1nccc(-c2cccc(NC(=O)Nc3ccc(F)cc3)c2)n1`, the Kb in test [3] turned out to be 1120 nM.

Turning to `CN(C)c1ccnc(-c2cccc(NC(=O)Nc3ccc(F)cc3)c2)n1`, the Kb in test [3] turned out to be 1220 nM.

In the case of `N#Cc1ccc(NC(=O)Nc2cccc(-c3ccnc(N4CCCC4)n3)c2)cc1`, the inhibition result in test [1] is “Dose-dependent effect”. Moreover, the outcome in test [2] and in test [4] was Active. For the same compound, the Kb in test [3] is 168 nM.

For `O=C(Nc1ccc(Cl)cc1)Nc1cccc(-c2ccnc(N3CCCC3)n2)c1`, in test [1], the inhibition entry was “Dose-dependent effect”. Moreover, the Kb in test [3] was determined as 227 nM.

For the compound `O=C(Nc1ccc(Br)cc1)Nc1cccc(-c2ccnc(N3CCCC3)n2)c1`, the Kb in test [3] came to 395 nM.

Turning to `N#Cc1ccc(NC(=O)Nc2cccc(-c3nccc(N4CCCC4)n3)c2)cc1`, the inhibition entry in test [1] was “Dose-dependent effect”. For the same compound, the result in test [2] and in test [4] was Active. The Kb in test [3] amounted to 49.1 nM.

As for `O=C(Nc1ccc(Br)cc1)Nc1cccc(-c2nccc(N3CCCC3)n2)c1`, in test [3], the Kb worked out at 102 nM.

For the compound `COc1ccc(NC(=O)Nc2cccc(-c3nccc(N4CCCC4)n3)c2)cc1`, in test [3], the Kb is 1830 nM.

Take `CN(C)c1nccc(-c2cccc(NC(=O)Nc3ccc(I)cc3)c2)n1`: the Kb in test [3] was found to be 965 nM.

In the case of `CCOC(=O)c1ccc(NC(=O)Nc2cccc(-c3nccc(N4CCCC4)n3)c2)cc1`, the Kb in test [3] is 463 nM.

Take `N#Cc1ccc(NC(=O)Nc2cccc(-c3nccc(N4CCC4)n3)c2)cc1`: the Kb in test [3] was determined as 211 nM.

Consider `O=C(Nc1ccc(F)cc1)Nc1cccc(-c2nccc(N3CCCC3)n2)c1`, for which, in test [3], the Kb turned out to be 223 nM.

In the case of `N#Cc1cccc(NC(=O)Nc2cccc(-c3nccc(N4CCCC4)n3)c2)c1`, the Kb in test [3] was found to be 1980 nM.

Regarding `O=C(Nc1ccc(O)cc1)Nc1cccc(-c2nccc(N3CCCC3)n2)c1`, the result in test [3] and in test [5] was inactive.

Take `CN(C)c1ccnc(-c2cccc(NC(=O)Nc3ccc(C(F)(F)F)cc3)c2)n1`: the Kb in test [3] was 144 nM.

Turning to `CC(=O)c1ccc(NC(=O)Nc2cccc(-c3nccc(N4CCCC4)n3)c2)cc1`, the Kb in test [3] is 2110 nM.

For `O=C(Nc1ccc(Cl)cc1)Nc1cccc(-c2nccc(N3CCCC3)n2)c1`, the inhibition entry in test [1] was “Dose-dependent effect”. In addition, in test [3], the Kb was determined as 264 nM.

Turning to `O=C(Nc1ccc(C(=O)O)cc1)Nc1cccc(-c2nccc(N3CCCC3)n2)c1`, the result in test [3] and in test [5] was inactive.

Turning to `N#Cc1ccc(NC(=O)Nc2cccc(-c3nccc(NC4CC4)n3)c2)cc1`, the Kb in test [3] amounted to 97.7 nM.

Take `CCN(CC)c1ccnc(-c2cccc(NC(=O)Nc3ccc(C#N)cc3)c2)n1`: the inhibition entry in test [1] was “Dose-dependent effect”. Besides, in test [3], the Kb was 69.6 nM.

For the compound `CN(C)c1ccnc(-c2cccc(NC(=O)Nc3ccc(I)cc3)c2)n1`, the Kb in test [3] was 997 nM.

Take `CCN(C)c1ccnc(-c2cccc(NC(=O)Nc3ccc(C#N)cc3)c2)n1`: the Kb in test [3] worked out at 207 nM.

`CN(C)c1ccnc(-c2cccc(NC(=O)Nc3ccc(C#N)cc3)c2)n1`: the Kb in test [3] is 313 nM.

Regarding `CN(C)c1ccnc(-c2cccc(NC(=O)Nc3cccc(F)c3)c2)n1`, the Kb in test [3] is 670 nM.

As for `CN(C)c1nccc(-c2cccc(NC(=O)Nc3cccc(F)c3)c2)n1`, the Kb in test [3] is 967 nM.
